NR2E3 ag-1: NR2E3 (human) agonism. actives 0.12% (n = 320,000). AID 2300. inhibition of corepressor binding, % at 4.78 µM. GST-NR2E3/biotin-RetCOR TR-FRET, 1536-well. Q9Y5X4;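 active = percent inhibition above the cutoff of mean plus 3 SD of all tested compounds, set per screening campaign, cut at about 20% in these data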
Target sequence (Q9Y5X4 whole entry, looked up): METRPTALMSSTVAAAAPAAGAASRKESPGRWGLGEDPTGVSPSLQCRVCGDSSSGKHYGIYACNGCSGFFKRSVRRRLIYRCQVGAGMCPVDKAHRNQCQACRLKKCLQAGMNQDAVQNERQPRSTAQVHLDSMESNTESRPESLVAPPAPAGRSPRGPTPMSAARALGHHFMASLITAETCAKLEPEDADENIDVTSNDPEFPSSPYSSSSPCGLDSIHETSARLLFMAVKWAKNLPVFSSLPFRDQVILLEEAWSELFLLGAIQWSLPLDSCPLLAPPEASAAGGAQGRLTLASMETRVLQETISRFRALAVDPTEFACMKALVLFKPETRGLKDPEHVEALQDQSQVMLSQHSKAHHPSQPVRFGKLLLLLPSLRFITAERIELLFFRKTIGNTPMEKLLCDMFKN
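Material: NR2E3–RetCOR corepressor complex | Quantity: 1.35 nM GST-tagged NR2E3 final | Schedule: 5 h at 4 °C | Replication: Singlicate compound wells | Reagent: RetCOR corepressor, biotinylated, 7 nM | Controls: Biotin wells as high control, 0.6% DMSO wells as low control | Signal: TR-FRET, Eu(K)-anti-GST donor, streptavidin-D2 acceptor, ex 340, em 617/671 nm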
Neddylation inh: cullin neddylation inhibition; calls only at 25 µM; P61081+Q13564; AID 651699; TR-FRET cullin neddylation, biochemical; actives 0.58% (n = 360,000); in the data active = inhibition above about 36%
NR2E3 ag-2: agonists of human NR2E3 nuclear receptor | CHO-S Gal4-NCOR/VP16-NR2E3 two-hybrid, luciferase | inhibition of corepressor binding, % at 3.98 µM | actives 0.35% (n = 360,000);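 active = inhibition above the mean of all tested compounds plus 3 SD, cut at about 70% in these data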;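 also: higher means lower luciferase signal from less NR2E3 corepressor binding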
Rev-erbA mod: Rev-erb alpha (human) modulation; Rev-erbα–FITC-DNA binding, fluorescence polarization, 90 min; activity, % at 10 µM; actives 0.79% (n = 370,000);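 active = activity above about 14%, limit read from the data; passing the limit was not always enough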
PG9 Ab binder: binds the HIV-1 gp120 antibody PG9; TR-FRET gp120-PG9 antibody binding; inhibition, % at 6.7 µM; actives 0.43% (n = 360,000); in the data active = inhibition above about 8.5%
Neddyl conf: cullin neddylation inhibition, confirmation; shares compounds with Neddylation inh; TR-FRET cullin neddylation biochemical assay; calls only at 25 µM; actives 13% (n = 1,800); AID 652217; in the data active = inhibition above about 40%;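 also: neddylation substrate is the cullin 1 ring ligase complex with SKP2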
Each line names hits and unclear results; the compound was inactive in the other large screens (follow-up assays come after a bar, where shown). An excerpt weighted towards active compounds, which were near 2% of everything screened.

N#Cc1ccc(Cn2ccc3ccc(-c4ccc5ccn(C(=O)C6CC6)c5c4)cc32)cc1	none (no result: NR2E3 ag-1, Neddylation inh, NR2E3 ag-2, PG9 Ab binder)
OCCCNC(=S)Nc1ccc2nccnc2c1	Neddylation inh active | Neddyl conf inactive
Cc1cc2c(c(C)nn2-c2ccccc2)c(=O)o1	none
N#CC1=C(N)N(c2ccc(Br)cc2)C2=C(C(=O)CCC2)C1c1cccnc1 (stereo not given)	Neddylation inh active | Neddyl conf inactive
NS(=O)(=O)c1ccc(-c2ccc(/C=N/Nc3ccc(C(=O)O)cc3)o2)cc1	Neddylation inh active | Neddyl conf inactive
Cc1cc(NCCCCCCCNc2cc(C)nc3cc([N+](=O)[O-])ccc23)c2ccc([N+](=O)[O-])cc2n1	Neddylation inh active, PG9 Ab binder 13 (no result: NR2E3 ag-1)
COc1ccccc1Nc1ncc(C(=O)N2CCN(Cc3ccc(OC)c(OC)c3OC)CC2)c2ccccc12	Neddylation inh active
NNC(=O)c1ccc(CSc2cccc3cccnc23)cc1	Neddylation inh active | Neddyl conf active
COC(=O)c1ccc(C(=O)OC)c(NC(=O)/C=C/C(=O)O)c1	Neddylation inh active | Neddyl conf inactive
Cc1ccccc1CS(=O)(=O)Cc1ccc(C(=O)Nc2ccc(F)cc2F)o1	none (no result: NR2E3 ag-1, Neddylation inh, NR2E3 ag-2, PG9 Ab binder)
CCC1C(=O)n2nc(-c3ccccc3)cc2N=C1C (stereo not given)	Neddylation inh active | Neddyl conf inactive
Cc1cc(C)c(C(=O)/C=C/c2ccc(C(C)C)cc2)c(=O)[nH]1	NR2E3 ag-2 82
COP(=O)(c1ccc(N(C)C)cc1)C(O)c1ccccc1 (stereo not given)	none
CCCCNC(=O)C1(C)CCC(=O)N1C1CC1 (stereo not given)	none (no result: NR2E3 ag-1)
CCOC(=O)c1cccc(Nc2ncnc3ccc(C)cc23)c1	Neddylation inh active | Neddyl conf inactive
CC(C)CC[n+]1ccn(-c2nc3ccccc3nc2[N-]S(=O)(=O)c2ccc(Cl)cc2)c1	Neddylation inh active | Neddyl conf inactive
CCOC(=O)c1[nH]c2ccc(OC)cc2c1NC(=O)c1ccccc1C(=O)O	Neddylation inh active | Neddyl conf inactive
CSc1ccc(-c2nc(CSCC(=O)NCCCN3CCOCC3)c(C)o2)cc1	none
COc1ccc(C2C(C(=O)c3ccc(C)o3)=C(O)C(=O)N2Cc2ccco2)cc1OC (stereo not given)	none
C[C@@H]1ON(C)[C@H]2C[C@H]3c4[nH]c5c(-c6cccc(F)c6)cccc5c4CCN3C(=O)[C@@H]12	none (no result: NR2E3 ag-1, Neddylation inh, NR2E3 ag-2)
Cc1ccc(S(=O)(=O)[N-]c2nc3ccccc3nc2-n2cc[n+](CCC(C)C)c2)cc1	Neddylation inh active | Neddyl conf inactive
CC(=O)[C@@]1(O)CCC2C3C[C@H](C)C4=CC(=O)C=CC4(C)[C@@]3(F)[C@@H](O)C[C@@]21C (stereo not given in full)	none (no result: NR2E3 ag-1, Neddylation inh, NR2E3 ag-2, PG9 Ab binder)
c1ccc(-c2nnc(SCc3nc4ccccc4[nH]3)n2Cc2ccco2)cc1	none
COc1ccc(-n2nc(C(=O)NCC(=O)Nc3cc(OC)c(OC)c(OC)c3)c3ccccc3c2=O)cc1Cl	none
CC(=O)Nc1cc(-c2ccsc2)cn2c(-c3ccc(F)cc3)cnc12	Neddylation inh active (no result: NR2E3 ag-1) | Neddyl conf inactive
COC(=O)C1=C[C@@H]([C@@H](C)[C@H](OC)c2ccccc2Br)[C@@H]2OCCC[C@H]12	none (no result: NR2E3 ag-1, Neddylation inh, NR2E3 ag-2, PG9 Ab binder)
NC(=O)c1c(N)[nH]c(C(=O)c2ccccc2)c1-c1ccc(Cl)cc1Cl	none (no result: NR2E3 ag-1, Neddylation inh, NR2E3 ag-2)
Cc1ccc2oc(=O)c3cnn(CC(=O)NCCc4ccsc4)c3c2c1	PG9 Ab binder 22
c1ccc(-c2oc3ncnc(NCCCN4CCOCC4)c3c2-c2ccccc2)cc1	Neddylation inh active | Neddyl conf active
COc1ccc(C2C3=C(CC(C)(C)CC3=O)Nc3c2c(=O)[nH]c(=O)n3Cc2ccccc2)cc1OC (stereo not given)	Neddylation inh active
CC(C)c1cc(C(=O)OCC(=O)N2CCN(C(=O)c3ccco3)CC2)c(O)c(C(C)C)c1	Neddylation inh active | Neddyl conf inactive
CCOCCCn1c(C)nc2c(c1=O)c1nc3ccccc3nc1n2CCC1=CCCCC1	Neddylation inh active | Neddyl conf inactive
Cc1ccccc1NC(=O)Nc1nnc([C@@H]2C[C@H](O)[C@@H](CO)O2)s1	none (no result: NR2E3 ag-1)
COc1ccc(C2CC=C(C(C)=O)CN2S(=O)(=O)c2ccccc2)cc1 (stereo not given)	none (no result: NR2E3 ag-1)
CC(C)c1ccc(S(=O)(=O)c2n[nH]n3c2nc(=O)c2ccccc23)cc1	Neddylation inh active | Neddyl conf inactive

Screening data: PubChem BioAssay, several laboratories
